{"source": "ChEMBL document CHEMBL5230168", "about": "“Design, synthesis, and biological evaluation of new arjunolic acid derivatives as anticancer agents” (RSC Med Chem, 2023)", "key": {"[1]": {"experiment": "Toxicity in Balb/c mouse assessed as hypothermia at 50 to 100 mg/kg, ip measured upto 24 hrs by Irwin test", "assay_type": "organism-based", "conditions": "in vivo, dose 50-100 mg/kg", "method_in_brief": "(§1)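 Irwin primary observation in female Balb/c mice aged 7–8 weeks, 3 per group. Single i.p. doses of 0.01, 0.1, 1, 5, 10, 50 and 100 mg kg−1 in 0.2% HPMC in saline; vehicle controls observed in parallel, non-blind. Standardized grid including rectal temperature and pupil diameter scored at 15, 30, 60, 120 and 180 min and 24 h, with continuous watch over 0–15 min.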"}, "PANC-1 [2]": {"test_system": "PANC-1", "experiment": "Induction of apoptosis in human PANC-1 cells assessed as early apoptotic cells at 2.82 uM incubated for 24 hrs by Annexin V-FITC/PI staining based flow cytometric analysis (reference value: 5.2%)", "assay_type": "functional", "method_in_brief": "(§2)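 PANC-1 seeded at 2 × 10^5 cells/well, grown 24 h, then treated 24 h. PI added just before flow cytometry. Quadrant percentages given as mean ± SD of three experiments. Untreated control.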"}, "PANC-1 [3]": {"test_system": "PANC-1", "experiment": "Induction of cell cycle arrest in human PANC-1 cells assessed as decrease in S phase cells at 1.88 uM incubated for 24 hrs by PI staining based flow cytometric analysis (Rvb= 19.8 %)", "assay_type": "functional", "design": "scale not given: the % may be the effect or the level left"}, "[4]": {"experiment": "Selectivity index, ratio of IC50 for cytotoxicity against human BJ cells to IC50 for cytotoxicity against human PANC-1", "assay_type": "toxicity, cell-based", "conditions": "BJ cells and PANC-1 cells, read-out: Ratio IC50", "method_in_brief": "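Selectivity index: BJ fibroblast IC50 over PANC-1 IC50, both from the 72 h MTT assay with 24 h pre-seeding (10 000 and 4000 cells/well). IC50 from three independent experiments.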"}, "[5]": {"experiment": "Toxicity in Balb/c mouse assessed as decrease of abdominal muscle tone at 50 to 100 mg/kg, ip measured upto 24 hrs by Irwin test", "assay_type": "organism-based", "conditions": "in vivo, dose 50-100 mg/kg", "method_in_brief": "as §1"}, "[6]": {"experiment": "Toxicity in Balb/c mouse assessed as decrease in activity at 50 to 100 mg/kg, ip measured upto 24 hrs by Irwin test", "assay_type": "organism-based", "conditions": "in vivo, dose 50-100 mg/kg", "method_in_brief": "as §1"}, "[7]": {"experiment": "Toxicity in Balb/c mouse assessed as transient observation of sole sign at 0.01 to 10 mg/kg, ip measured upto 24 hrs by Irwin test", "assay_type": "organism-based", "conditions": "in vivo, dose 0.01-10 mg/kg", "method_in_brief": "as §1"}, "SK-MEL-28": {"test_system": "SK-MEL-28", "experiment": "Cytotoxicity against human SK-MEL-28 cells assessed as inhibition of cell growth incubated for 72 hrs by MTT assay", "assay_type": "functional, cell-based", "conditions": "SK-MEL-28, 72 h", "method_in_brief": "(§3)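 Cells seeded per well (HT-29 4500, PANC-1 4000, SK-MEL-28 3200, A375 1200, A549 2500, H2170 and BJ 10 000) and left 24 h. They were then exposed to increasing concentrations for 72 h and incubated 1 h with MTT 0.5 mg mL−1. Formazan was dissolved in DMSO and absorbance read at 550 nm. IC50 from three independent experiments. Final DMSO ≤0.5%.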"}, "[8]": {"experiment": "Toxicity in Balb/c mouse assessed as decreased fear/startle at 50 to 100 mg/kg, ip measured upto 24 hrs by Irwin test", "assay_type": "organism-based", "conditions": "in vivo, dose 50-100 mg/kg", "method_in_brief": "as §1"}, "PANC-1 [9]": {"test_system": "PANC-1", "experiment": "Induction of apoptosis in human PANC-1 cells assessed as viable cells at 2.82 uM incubated for 24 hrs by Annexin V-FITC/PI staining based flow cytometric analysis (reference value: 89.8%)", "assay_type": "functional", "conditions": "read-out: Activity", "method_in_brief": "as §2"}, "PANC-1 [10]": {"test_system": "PANC-1", "experiment": "Synergistic cytotoxicity against human PANC-1 cells assessed as combination index at 0.94 uM incubated for 72 hrs in the presence of 47 uM gemcitabine by MTT assay", "assay_type": "functional"}, "PANC-1 [11]": {"test_system": "PANC-1", "experiment": "Induction of apoptosis in human PANC-1 cells assessed as late apoptotic cells at 1.88 uM incubated for 24 hrs by Annexin V-FITC/PI staining based flow cytometric analysis (reference value: 1.1%)", "assay_type": "functional", "method_in_brief": "as §2"}, "NCI-H2170": {"test_system": "NCI-H2170", "experiment": "Cytotoxicity against human NCI-H2170 cells assessed as inhibition of cell growth incubated for 72 hrs by MTT assay", "assay_type": "functional, cell-based", "conditions": "NCI-H2170, 72 h", "method_in_brief": "as §3"}, "PANC-1 [12]": {"test_system": "PANC-1", "experiment": "Inhibition of cell migration in human PANC-1 cells incubated upto 72 hrs by scratch wound healing assay", "assay_type": "functional, cell-based", "conditions": "dose 0.47-2.82 µM", "method_in_brief": "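Confluent PANC-1 monolayers (4000 cells/well seeded, 24 h) were scratched with a P200 tip and washed with PBS. Medium with compound or 0.5% DMSO control was added. Wound area imaged by high-content microscopy at 0, 24, 48 and 72 h.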"}, "PANC-1 [13]": {"test_system": "PANC-1", "experiment": "Induction of apoptosis in human PANC-1 cells assessed as early apoptotic cells at 1.88 uM incubated for 24 hrs by Annexin V-FITC/PI staining based flow cytometric analysis (reference value: 5.2%)", "assay_type": "functional", "method_in_brief": "as §2"}, "PANC-1 [14]": {"test_system": "PANC-1", "experiment": "Induction of apoptosis in human PANC-1 cells assessed as viable cells at […] incubated for 24 hrs by Annexin V-FITC/PI staining based flow cytometric analysis (reference value: 89.8%)", "assay_type": "functional", "conditions": "read-out: Activity", "method_in_brief": "as §2"}, "PANC-1 [15]": {"test_system": "PANC-1", "experiment": "Induction of apoptosis in human PANC-1 cells assessed as late apoptotic cells at 2.82 uM incubated for 24 hrs by Annexin V-FITC/PI staining based flow cytometric analysis (reference value: 1.1%)", "assay_type": "functional", "method_in_brief": "as §2"}, "PANC-1 [16]": {"test_system": "PANC-1", "experiment": "Cytotoxicity against human PANC-1 cells assessed as inhibition of cell growth incubated for 72 hrs by MTT assay", "assay_type": "functional, cell-based", "conditions": "PANC-1, 72 h", "method_in_brief": "as §3"}, "PANC-1 [17]": {"test_system": "PANC-1", "experiment": "Synergistic cytotoxicity against human PANC-1 cells assessed as combination index at 1.88 uM incubated for 72 hrs in the presence of 94 uM gemcitabine by MTT assay", "assay_type": "functional"}, "PANC-1 [18]": {"test_system": "PANC-1", "experiment": "Synergistic cytotoxicity against human PANC-1 cells assessed as combination index at 0.12 uM incubated for 72 hrs in the presence of 6 uM gemcitabine by MTT assay", "assay_type": "functional"}, "[19]": {"experiment": "Toxicity in Balb/c mouse assessed as decrease of respiration at 50 to 100 mg/kg, ip measured upto 24 hrs by Irwin test", "assay_type": "organism-based", "conditions": "in vivo, dose 50-100 mg/kg", "method_in_brief": "as §1"}, "[20]": {"experiment": "Toxicity in Balb/c mouse assessed as tremor at 50 to 100 mg/kg, ip measured upto 24 hrs by Irwin test", "assay_type": "organism-based", "conditions": "in vivo, dose 50-100 mg/kg", "method_in_brief": "as §1"}, "PANC-1 [21]": {"test_system": "PANC-1", "experiment": "Induction of apoptosis in human PANC-1 cells assessed as viable cells at 0.94 uM incubated for 24 hrs by Annexin V-FITC/PI staining based flow cytometric analysis (reference value: 89.8%)", "assay_type": "functional", "conditions": "read-out: Activity", "method_in_brief": "as §2"}, "[22]": {"experiment": "Toxicity in Balb/c mouse assessed as decreased reactivity to touch at 50 to 100 mg/kg, ip measured upto 24 hrs by Irwin test", "assay_type": "organism-based", "conditions": "in vivo, dose 50-100 mg/kg", "method_in_brief": "as §1"}, "PANC-1 [23]": {"test_system": "PANC-1", "experiment": "Induction of cell cycle arrest in human PANC-1 cells assessed as accumulation of cells at G0/G1 phase incubated for 24 hrs by PI staining based flow cytometric analysis", "assay_type": "functional", "conditions": "dose 0.47-2.82 µM"}, "PANC-1 [24]": {"test_system": "PANC-1", "experiment": "Induction of apoptosis in human PANC-1 cells assessed as necrotic cells at 2.82 uM incubated for 24 hrs by Annexin V-FITC/PI staining based flow cytometric analysis (reference value: 3.9%)", "assay_type": "functional", "method_in_brief": "as §2"}, "[25]": {"experiment": "Cytotoxicity against human BJ cells assessed as inhibition of cell growth incubated for 72 hrs by MTT assay", "assay_type": "toxicity, cell-based", "method_in_brief": "as §3"}, "[26]": {"experiment": "Toxicity in Balb/c mouse assessed as occasional writhing at 0.01 to 10 mg/kg, ip measured upto 24 hrs by Irwin test", "assay_type": "organism-based", "conditions": "in vivo, dose 0.01-10 mg/kg", "method_in_brief": "as §1"}, "PANC-1 [27]": {"test_system": "PANC-1", "experiment": "Induction of apoptosis in human PANC-1 cells assessed as early apoptotic cells at 0.94 uM incubated for 24 hrs by Annexin V-FITC/PI staining based flow cytometric analysis (reference value: 5.2%)", "assay_type": "functional", "method_in_brief": "as §2"}, "A-375": {"test_system": "A-375", "experiment": "Cytotoxicity against human A-375 cells assessed as inhibition of cell growth incubated for 72 hrs by MTT assay", "assay_type": "functional, cell-based", "conditions": "A-375, 72 h", "method_in_brief": "as §3"}}}
{"smiles": "CCOC(=O)[C@]12CCC(C)(C)C[C@H]1C1=CC[C@@H]3[C@@]4(C)C(C=O)=C[C@@](C)(CO)[C@@H]4CC[C@@]3(C)[C@]1(C)CC2", "values": [{"measurement": "Activity", "setting": "[1]", "value": "Toxic"}, {"measurement": "Activity", "setting": "PANC-1 [2]", "value": 9.9, "unit": "%"}, {"measurement": "Activity", "setting": "PANC-1 [3]", "value": 3.7, "unit": "%"}, {"measurement": "selectivity ratio", "setting": "[4]", "value": 6.5}, {"measurement": "Activity", "setting": "[5]", "value": "Toxic"}, {"measurement": "Activity", "setting": "[6]", "value": "Toxic"}, {"measurement": "Activity", "setting": "[7]", "value": "Non-Toxic"}, {"measurement": "IC50", "setting": "SK-MEL-28", "value": 580, "unit": "nM"}, {"measurement": "Activity", "setting": "[8]", "value": "Toxic"}, {"measurement": "viability at 2.82 µM", "setting": "PANC-1 [9]", "value": 84.7, "unit": "%"}, {"measurement": "CI", "setting": "PANC-1 [10]", "value": 0.86}, {"measurement": "Activity", "setting": "PANC-1 [11]", "value": 2.2, "unit": "%"}, {"measurement": "IC50", "setting": "NCI-H2170", "value": 1330, "unit": "nM"}, {"measurement": "inhibition", "setting": "PANC-1 [12]", "value": "Dose-Dependent Effect"}, {"measurement": "Activity", "setting": "PANC-1 [13]", "value": 7.5, "unit": "%"}, {"measurement": "viability", "setting": "PANC-1 [14]", "value": 91.7, "unit": "%"}, {"measurement": "Activity", "setting": "PANC-1 [15]", "value": 3.5, "unit": "%"}, {"measurement": "IC50", "setting": "PANC-1 [16]", "value": 470, "unit": "nM"}, {"measurement": "CI", "setting": "PANC-1 [17]", "value": 0.79}, {"measurement": "CI", "setting": "PANC-1 [18]", "value": 0.93}, {"measurement": "Activity", "setting": "[19]", "value": "Toxic"}, {"measurement": "Activity", "setting": "[20]", "value": "Toxic"}, {"measurement": "viability at 0.94 µM", "setting": "PANC-1 [21]", "value": 90.4, "unit": "%"}, {"measurement": "Activity", "setting": "[22]", "value": "Toxic"}, {"measurement": "Activity", "setting": "PANC-1 [23]", "value": "Dose-Dependent Effect"}, {"measurement": "Activity", "setting": "PANC-1 [24]", "value": 2, "unit": "%"}, {"measurement": "IC50 at 72 h", "setting": "[25]", "value": 3060, "unit": "nM"}, {"measurement": "Activity", "setting": "[26]", "value": "Non-Toxic"}, {"measurement": "Activity", "setting": "PANC-1 [27]", "value": 5.7, "unit": "%"}, {"measurement": "IC50", "setting": "A-375", "value": 580, "unit": "nM"}]}
